Reference: ChEMBL document CHEMBL1141693, “Discovery of benzoylpiperazines as a novel class of potent and selective GlyT1 inhibitors” (Bioorg Med Chem Lett, 2008)
≈ marks a conversion by molar mass, not a printed value.

Tests used:
[1] = molecular target: T1, Sodium- and chloride-dependent glycine transporter 1 (Homo sapiens, UniProt P48067); experiment: Inhibition of [3H]glycine uptake at human glycine transporter 1 expressed in CHO cells by scintillation counter; format: cell-based
T1 sequence (P48067 whole entry): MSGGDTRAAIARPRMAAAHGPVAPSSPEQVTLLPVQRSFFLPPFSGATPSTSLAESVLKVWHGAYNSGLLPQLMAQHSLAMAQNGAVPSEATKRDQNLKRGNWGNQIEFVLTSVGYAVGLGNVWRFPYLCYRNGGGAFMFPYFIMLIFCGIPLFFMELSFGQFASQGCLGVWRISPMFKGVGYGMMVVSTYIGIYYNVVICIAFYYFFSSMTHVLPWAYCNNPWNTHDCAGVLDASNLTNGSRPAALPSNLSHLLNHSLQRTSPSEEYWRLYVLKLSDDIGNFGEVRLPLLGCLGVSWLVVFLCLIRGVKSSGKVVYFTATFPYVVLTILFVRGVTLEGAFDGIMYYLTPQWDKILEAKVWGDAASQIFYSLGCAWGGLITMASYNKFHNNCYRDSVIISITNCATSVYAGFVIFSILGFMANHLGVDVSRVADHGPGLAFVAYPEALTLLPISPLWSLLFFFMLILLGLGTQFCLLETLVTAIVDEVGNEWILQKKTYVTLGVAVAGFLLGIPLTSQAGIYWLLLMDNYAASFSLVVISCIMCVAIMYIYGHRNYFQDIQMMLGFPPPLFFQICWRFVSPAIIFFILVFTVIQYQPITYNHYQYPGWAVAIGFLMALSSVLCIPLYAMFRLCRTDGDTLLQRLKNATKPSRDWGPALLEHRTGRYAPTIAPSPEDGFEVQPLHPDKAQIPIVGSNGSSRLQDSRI

[2] = molecular target: T2, Sodium- and chloride-dependent glycine transporter 2 (Homo sapiens, UniProt Q9Y345); experiment: Inhibition of [3H]glycine uptake at human glycine transporter 2 expressed in CHO cells by scintillation counter; format: cell-based
T2 sequence (Q9Y345 whole entry): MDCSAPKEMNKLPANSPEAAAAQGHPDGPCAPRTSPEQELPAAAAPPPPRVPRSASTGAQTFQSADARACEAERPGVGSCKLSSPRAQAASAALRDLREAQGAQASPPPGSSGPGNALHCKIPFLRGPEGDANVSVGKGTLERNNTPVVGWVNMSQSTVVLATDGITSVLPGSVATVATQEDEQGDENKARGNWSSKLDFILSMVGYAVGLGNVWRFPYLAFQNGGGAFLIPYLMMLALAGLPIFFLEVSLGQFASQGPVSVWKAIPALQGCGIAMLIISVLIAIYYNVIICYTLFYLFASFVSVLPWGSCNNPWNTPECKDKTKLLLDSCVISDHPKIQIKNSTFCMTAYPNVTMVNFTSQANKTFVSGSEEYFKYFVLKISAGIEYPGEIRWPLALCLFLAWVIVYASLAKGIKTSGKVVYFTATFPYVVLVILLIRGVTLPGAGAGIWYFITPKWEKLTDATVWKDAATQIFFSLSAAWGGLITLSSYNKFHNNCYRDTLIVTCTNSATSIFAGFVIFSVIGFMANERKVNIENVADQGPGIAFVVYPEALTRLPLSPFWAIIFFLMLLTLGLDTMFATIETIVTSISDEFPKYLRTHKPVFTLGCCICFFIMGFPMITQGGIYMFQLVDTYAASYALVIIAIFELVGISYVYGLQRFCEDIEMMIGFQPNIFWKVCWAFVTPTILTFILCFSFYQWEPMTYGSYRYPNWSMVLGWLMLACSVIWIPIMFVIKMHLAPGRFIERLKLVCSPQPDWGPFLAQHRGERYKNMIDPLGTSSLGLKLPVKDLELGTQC
How it was run: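 [³H]-glycine uptake inhibition in cells transfected with human GlyT2 cDNA. EC50 is the average of at least two independent experiments.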

Homo sapiens = species on record: Homo sapiens; experiment: Selectivity ratio of IC50 for human glycine transporter 2 to IC50 for human glycine transporter 1
How it was run: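 [³H]-glycine uptake inhibition in cells transfected with human GlyT1 or human GlyT2 cDNA. Each EC50 is the average of at least two independent experiments. Selectivity is the ratio of GlyT2 EC50 to GlyT1 EC50.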

Liver microsomes [3] = experiment: Metabolic stability in human liver microsomes assessed as intrinsic clearance per […] of protein; format: ADME, Microsome
How it was run: (§1)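 Intrinsic clearance measured in liver microsomes from rat, mouse or human, expressed per mg microsomal protein.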

[4] = Aqueous solubility in phosphate buffer at pH 6.5 by lyophilization solubility assay; format: physicochemical
How it was run: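 Aqueous solubility was measured at pH 6.5 in a lyophilization solubility assay.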

[5] = Metabolic stability in mouse liver microsomes assessed as intrinsic clearance per […] of protein; format: ADME, Microsome; how it was run: as §1
[6] = Membrane permeability by PAMPA; format: ADME; details: read-out: permeability
How it was run: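 PAMPA artificial-membrane permeation, reported as the permeation constant Pe in 10^-6 cm/s.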

Liver microsomes [7] = experiment: Metabolic stability in rat liver microsomes assessed as intrinsic clearance per […] of protein; format: ADME, Microsome; how it was run: as §1

SMILES	EC50 [1] [nM]	EC50 [2] [nM]	also measured
COc1ccc(N2CCN(C(=O)c3cc([N+](=O)[O-])ccc3N3CCOCC3)CC2)cc1	1300	11400	
CC(=O)c1ccc(N2CCN(C(=O)c3cc(S(C)(=O)=O)ccc3OC(C)C)CC2)c(F)c1	39	> 30000	
CS(=O)(=O)c1ccc(N2CCOCC2)c(C(=O)N2CCN(c3ccc(C(F)(F)F)cc3)CC2)c1	45		clearance (Liver microsomes [3]): 10 µL/min/mg; solubility [4]: 3 µg/mL (≈ 6.03 µM); clearance [5]: 15 µL/min/mg
O=C(c1cc([N+](=O)[O-])ccc1N1CCOCC1)N1CCN(c2ccccc2C(F)(F)F)CC1	7100	> 30000	
O=C(c1cc([N+](=O)[O-])ccc1N1CCOCC1)N1CCN(c2cccc(C(F)(F)F)c2)CC1	400	300	
CC(=O)c1ccc(N2CCN(C(=O)c3cc(S(C)(=O)=O)ccc3SC(C)C)CC2)c(F)c1	15	> 30000	
CC(=O)c1ccc(N2CCN(C(=O)c3cc([N+](=O)[O-])ccc3NC3CCCCC3)CC2)c(F)c1	2	8500	
CC(=O)c1ccc(N2CCN(C(=O)c3cccc([N+](=O)[O-])c3)CC2)c(F)c1	32000	24500	
CNc1ccc([N+](=O)[O-])cc1C(=O)N1CCN(c2ccc(C(C)=O)cc2F)CC1	1900	1400	
O=C(c1cc([N+](=O)[O-])ccc1N1CCOCC1)N1CCN(c2ccc(C(F)(F)F)c(Cl)n2)CC1	33	24000	
N#Cc1ccc(N2CCN(C(=O)c3cc([N+](=O)[O-])ccc3N3CCOCC3)CC2)cc1	78	1100	
CC(=O)c1ccc(N2CCN(C(=O)c3cc([N+](=O)[O-])ccc3NCC3CCCCC3)CC2)c(F)c1	> 10000		
O=C(c1cc([N+](=O)[O-])ccc1N1CCOCC1)N1CCN(c2ccc(C(F)(F)F)cc2)CC1	100	3300	
O=C(c1cc([N+](=O)[O-])ccc1N1CCOCC1)N1CCN(c2ncc(C(F)(F)F)cc2Cl)CC1	47	> 30000	
CS(=O)(=O)c1ccc(N2CCN(C(=O)c3cc([N+](=O)[O-])ccc3N3CCOCC3)CC2)cc1	110	2100	
CC(C)Oc1ccc(S(C)(=O)=O)cc1C(=O)N1CCN(c2ccc(C(F)(F)F)cc2)CC1	82		clearance (Liver microsomes [3]): 0 µL/min/mg; solubility [4]: 62 µg/mL (≈ 132 µM); clearance [5]: 0 µL/min/mg
CC(=O)c1ccc(N2CCN(C(=O)c3cc([N+](=O)[O-])ccc3N(C)C)CC2)c(F)c1	500	2000	
CC(=O)c1ccc(N2CCN(C(=O)c3cc([N+](=O)[O-])ccc3NC(C)C)CC2)c(F)c1	2	10000	

Now from value to compound, other results behind:

EC50 [1] [nM]	EC50 [2] [nM]	SMILES	also measured
700	3100	O=C(c1cc([N+](=O)[O-])ccc1N1CCOCC1)N1CCN(c2cccc(Cl)c2)CC1	
> 10000	3300	CC(=O)c1ccc(N2CCN(C(=O)c3cc([N+](=O)[O-])ccc3N)CC2)c(F)c1	
> 30000	5100	CC(=O)c1ccc(N2CCN(C(=O)c3cc(Br)ccc3N3CCOCC3)CC2)c(F)c1	Ratio EC50 (Homo sapiens): < 0.2
2900	7700	Cc1ccc(N2CCN(C(=O)c3cc([N+](=O)[O-])ccc3N3CCOCC3)CC2)cc1	
15	4800	CC(=O)c1ccc(N2CCN(C(=O)c3cc([N+](=O)[O-])ccc3N3CCOCC3)CC2)c(F)c1	Papp [6]: 4.7 ×10⁻⁶ cm/s; clearance (Liver microsomes [3]): 35 µL/min/mg; Ratio EC50 (Homo sapiens): 320; solubility [4]: 9 µg/mL (≈ 19.7 µM); clearance (Liver microsomes [7]): 106 µL/min/mg
310	1170	O=C(c1cc([N+](=O)[O-])ccc1N1CCOCC1)N1CCN(c2ccc(Cl)cc2)CC1	
41	29000	O=C(c1cc([N+](=O)[O-])ccc1N1CCOCC1)N1CCN(c2ccc(C(F)(F)F)cc2F)CC1	
> 30000	> 30000	CC(=O)c1ccc(N2CCN(C(=O)c3cc(C)ccc3N3CCOCC3)CC2)c(F)c1	
> 10000	14200	Cc1ccccc1N1CCN(C(=O)c2cc([N+](=O)[O-])ccc2N2CCOCC2)CC1	
120	> 30000	CC(=O)c1ccc(N2CCN(C(=O)c3cc(S(N)(=O)=O)ccc3N3CCOCC3)CC2)c(F)c1	Papp [6]: 3.3 ×10⁻⁶ cm/s; clearance (Liver microsomes [3]): 31 µL/min/mg; Ratio EC50 (Homo sapiens): > 250; solubility [4]: 308 µg/mL (≈ 628 µM)
1400	11200	O=C(c1cc([N+](=O)[O-])ccc1N1CCOCC1)N1CCN(c2ccccc2Cl)CC1	
1	4000	CC(=O)c1ccc(N2CCN(C(=O)c3cc([N+](=O)[O-])ccc3N3CCCCC3)CC2)c(F)c1	
> 30000	> 30000	CC(=O)c1ccc(N2CCN(C(=O)c3cc(N)ccc3N3CCOCC3)CC2)c(F)c1	
180	13000	CC(=O)c1ccc(N2CCN(C(=O)c3cc(C#N)ccc3N3CCOCC3)CC2)c(F)c1	Papp [6]: 6.1 ×10⁻⁶ cm/s; clearance (Liver microsomes [3]): 31 µL/min/mg; Ratio EC50 (Homo sapiens): 72; solubility [4]: < 1 µg/mL; clearance (Liver microsomes [7]): 53 µL/min/mg
> 30000	> 30000	CC(=O)c1ccc(N2CCN(C(=O)c3cc(S(=O)(=O)Cc4ccccc4)ccc3N3CCOCC3)CC2)c(F)c1	
15	> 30000	N#Cc1cc(C(F)(F)F)ccc1N1CCN(C(=O)c2cc([N+](=O)[O-])ccc2N2CCOCC2)CC1	
> 30000		CC(=O)c1ccc(N2CCN(C(=O)c3ccccc3N3CCOCC3)CC2)c(F)c1	
40	> 30000	CS(=O)(=O)c1ccc(N2CCN(C(=O)c3cc([N+](=O)[O-])ccc3N3CCOCC3)CC2)c(F)c1	
> 10000	13400	COc1ccccc1N1CCN(C(=O)c2cc([N+](=O)[O-])ccc2N2CCOCC2)CC1	
30	4300	N#Cc1ccc(N2CCN(C(=O)c3cc([N+](=O)[O-])ccc3N3CCOCC3)CC2)c(F)c1	
37	15000	O=C(c1cc([N+](=O)[O-])ccc1N1CCOCC1)N1CCN(c2ccc(C(F)(F)F)c(F)c2)CC1	
1600	> 30000	CCCS(=O)(=O)c1ccc(N2CCOCC2)c(C(=O)N2CCN(c3ccc(C(C)=O)cc3F)CC2)c1	
1100	4000	Cc1cccc(N2CCN(C(=O)c3cc([N+](=O)[O-])ccc3N3CCOCC3)CC2)c1	
530	8300	COc1cccc(N2CCN(C(=O)c3cc([N+](=O)[O-])ccc3N3CCOCC3)CC2)c1	
26000	11000	CC(=O)c1ccc(N2CCN(C(=O)c3cc(C(F)(F)F)ccc3N3CCOCC3)CC2)c(F)c1	Ratio EC50 (Homo sapiens): 0.4
100	> 30000	CNS(=O)(=O)c1ccc(N2CCOCC2)c(C(=O)N2CCN(c3ccc(C(C)=O)cc3F)CC2)c1	Papp [6]: 5.3 ×10⁻⁶ cm/s; clearance (Liver microsomes [3]): 43 µL/min/mg; Ratio EC50 (Homo sapiens): > 300; solubility [4]: 30 µg/mL (≈ 59.5 µM); clearance (Liver microsomes [7]): 106 µL/min/mg
